# Measured values of several laboratories.
# Compare with care: the assays were run in different laboratories.
# Target: Testis-specific serine/threonine-protein kinase 1 (TSSK1B, Homo sapiens, UniProt Q9BXA7)
# Residues used in one study (Q9BXA7 1-367): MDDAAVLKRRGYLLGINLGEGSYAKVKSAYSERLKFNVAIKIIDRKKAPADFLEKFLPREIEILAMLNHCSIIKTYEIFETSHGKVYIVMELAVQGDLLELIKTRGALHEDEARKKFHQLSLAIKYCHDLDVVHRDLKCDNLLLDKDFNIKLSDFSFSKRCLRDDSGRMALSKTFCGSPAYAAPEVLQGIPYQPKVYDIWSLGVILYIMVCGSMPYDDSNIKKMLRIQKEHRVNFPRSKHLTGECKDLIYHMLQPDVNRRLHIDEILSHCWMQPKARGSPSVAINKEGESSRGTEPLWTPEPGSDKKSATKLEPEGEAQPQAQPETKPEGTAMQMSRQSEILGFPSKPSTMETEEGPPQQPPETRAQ
Structure (SMILES),effect on,technique,concentration,remaining binding
CN(CCCC(F)(F)F)c1nccc(-c2cnn3ncccc23)n1,binding,,1 µM,92%
O=C(c1ccc(Nc2ncc(Cl)c(-c3ccc(Cl)s3)n2)cc1)N1CCC(N2CCCC2)CC1,binding,competition with immobilised ligand,1 µM,49%
Cc1noc([C@H]2C[C@@H](c3ccc(C(F)(F)F)cc3)CN(C(=O)N3CCS(=O)(=O)C3)C2)n1,cell-free assay,competition with immobilised ligand,1 µM,100%
COc1cnc(Nc2cccc(S(N)(=O)=O)c2)nc1N1CCN(c2ccccc2)C(=O)C1,binding,competition with immobilised ligand,1 µM,92%
O=C(NCCCN1CCOCC1)c1ccc(Nc2nccc(-c3cc4ccccc4s3)n2)cc1,binding,competition with immobilised ligand,1 µM,93%
O=C(Nc1c[nH]nc1C(=O)NC1CCNCC1)c1cc(F)cc(F)c1,binding,competition with immobilised ligand,1 µM,100%
CN(C)c1nccc(-c2cnc3ncccn23)n1,binding,,1 µM,100%
COc1ccc2c(c1)O[C@H](c1ccc(OC)c(OC)c1)C[C@@H]2NC(=O)C1(c2ccc3c(c2)OC(F)(F)O3)CC1,cell-free assay,competition with immobilised ligand,1 µM,100%
Nc1ncc2c(n1)-c1c([nH]c3ccc(C#CC4CC4)cc13)CCCC2,binding,competition with immobilised ligand,1 µM,100%
C[C@@H](c1ccc(-n2cnc3c(N)ncnc32)cc1)N1CCc2nn(C)c(Cc3ccccc3)c2C1=O,binding,competition with immobilised ligand,0.1 µM,100%
Cn1cc(Cl)c2c(Oc3c(F)cc(Nc4cc(Cl)nc(N)n4)cc3F)ccnc21,cell-free assay,competition with immobilised ligand,0.1 µM,100%
N#Cc1ccccc1CSc1nnc2c(n1)[nH]c1ccccc12,binding,competition with immobilised ligand,10 µM,100%
c1cncc(-c2cccc(Nc3nccc(NC4CCCCC4)n3)c2)c1,binding,competition with immobilised ligand,10 µM,60%
COc1ncc2cc3ccccc3nc2c1C#N,cell-free assay,competition with immobilised ligand,5 µM,97%
C[C@@H]1CCN(c2nccc(-c3cnn4ncccc34)n2)C1,binding,,1 µM,100%
O=C(N1CCS(=O)(=O)CC1)N1C[C@H](c2ccc(OC(F)(F)F)cc2)C[C@H](c2nc(C3CC3)no2)C1,cell-free assay,competition with immobilised ligand,1 µM,95%
N[C@H]1CCN(c2nccc(-c3cnn4ncccc34)n2)C1,binding,,1 µM,100%
CSc1cccnc1N1CCN(Cc2nc3ccccc3[nH]2)CC1,cell-free assay,competition with immobilised ligand,1 µM,100%
C[C@@H]1CN(c2ccc3ncc(-c4ccc5[nH]nc(C6CC6)c5c4)n3n2)C[C@H](C)O1,binding,competition with immobilised ligand,0.5 µM,100%
COc1ccnn2ncc(-c3ccnc(N(C)C)n3)c12,binding,,1 µM,100%
O=C(O)[C@@H]1[C@@H](Cn2nnc3ccccc3c2=O)CC[C@H]1C(=O)c1ccc(OCCC2CCOCC2)cc1,cell-free assay,competition with immobilised ligand,1 µM,100%
CN(c1nccc(-c2cnn3ncccc23)n1)C1CC1,binding,,1 µM,100%
O=C(NS(=O)(=O)c1ccc(NCC2CCOCC2)c([N+](=O)[O-])c1)c1ccc(N2CCN(Cc3ccc(C(F)(F)F)cc3-c3ccc(Cl)cc3)CC2)cc1Oc1cnc2[nH]ccc2c1,cell-free assay,competition with immobilised ligand,1 µM,100%
c1cnn2ncc(-c3ccnc(N4CCC45COC5)n3)c2c1,binding,,1 µM,65%
COc1ccc2cc(OCC3(C(=O)O)CN(C(=O)c4ccc(F)cc4)C3)ccc2c1,cell-free assay,competition with immobilised ligand,1 µM,100%
O=C(NCCCN1CCOCC1)c1ccc(Nc2ncc(Cl)c(-c3ccc(Cl)s3)n2)cc1,binding,competition with immobilised ligand,1 µM,62%
